Measured values taken from PubChem BioAssay AID602301 (The Scripps Research Institute Molecular Screening Center, 2012).
The source made the active and inactive calls.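 The calls were made as follows: active = inhibition of at least 50%; inactive = inhibition below 50%.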

What follows are compounds tested on Abhydrolase domain-containing protein 11 (ABHD11), Mus musculus (assay: mouse ABHD11 activity inhibitors in proteome – biochemical, competitive gel ABPP, set 1, selectivity assay for DAGLb inhibitor project, late-stage follow-up (AID 602301)). Conditions: Recombinant ABHD11 in HEK293T proteome, gel ABPP FP-Rh; at 10 µM; active compounds read high.
Method in brief: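 test system = recombinant mouse ABHD11 spiked into HEK293T membrane proteome overexpressing mouse DAGLb | buffer or medium = DPBS | times = compound pre-incubation 30 min, then probe labelling 30 min, both 37 °C | technique = in-gel fluorescence scan after SDS-PAGE, band integrated optical density | evaluation = percent inhibition of ABHD11 band, background-corrected, relative to DMSO control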

| Structure (SMILES) | inhibition |
| --- | --- |
| O=C(N1CCCCC1Cc1ccccc1)n1cc(-c2ccc(-c3cccc(CO)c3)cc2)nn1 (stereo not given) | 20% (inactive) |
| O=C(N1CCCCC1Cc1ccccc1)n1cc(-c2ccc(-c3ccc4c(c3)OCO4)cc2)nn1 (stereo not given) | 10% (inactive) |
| O=C(N1CCCCC1Cc1ccccc1)n1cc(-c2ccc(-c3ccccc3C(F)(F)F)cc2)nn1 (stereo not given) | 10% (inactive) |
| O=C(N1CCCCC1Cc1ccccc1)n1cc(-c2ccccc2-c2ccccc2)nn1 (stereo not given) | 95% |
| O=C(N1CCCCC1Cc1ccccc1)n1cc(-c2ccc(-c3cccc(C(F)(F)F)c3)cc2)nn1 (stereo not given) | 10% (inactive) |
| O=C(N1CCCCC1Cc1ccccc1)n1cc(-c2ccc(-c3ccc(OC(F)(F)F)cc3)cc2)nn1 (stereo not given) | 20% (inactive) |
| Cc1ccccc1-c1ccc(-c2cn(C(=O)N3CCCCC3Cc3ccccc3)nn2)cc1 (stereo not given) | 60% |
| O=C(c1ccc(-c2ccc(-c3cn(C(=O)N4CCCCC4Cc4ccccc4)nn3)cc2)cc1)N1CCCCC1 (stereo not given) | 20% (inactive) |
| O=C(N1CCCCC1Cc1ccccc1)n1cc(-c2ccc(Br)cc2)nn1 (stereo not given) | 90% |
| O=C(N1CCCCC1Cc1ccccc1)n1cc(-c2ccc(-c3ccccc3CO)cc2)nn1 (stereo not given) | 20% (inactive) |
| O=C(N1CCCCC1Cc1ccccc1)n1cc(-c2ccc(-c3ccccc3)cc2)nn1 (stereo not given) | 0% (inactive) |
| O=C(N1CCCCC1Cc1ccccc1)n1cc(-c2cc(F)cc(F)c2)nn1 (stereo not given) | 95% |
| O=C(N1CCCCC1Cc1ccccc1)n1cc(-c2ccc(-c3ccccc3OC(F)(F)F)cc2)nn1 (stereo not given) | 20% (inactive) |
| O=C(N1CCCCC1Cc1ccccc1)n1ncc(C(O)(c2ccccc2)c2ccccc2)n1 (stereo not given) | 95% |
| O=C(N1CCCCC1Cc1ccccc1)n1cc(-c2ccc(-c3ccccc3Cl)cc2)nn1 (stereo not given) | 50% |
| O=C(N1CCCCC1Cc1ccccc1)n1ncc(-c2ccc(OC(F)(F)F)cc2)n1 (stereo not given) | 10% (inactive) |
| O=C(N1CCCCC1Cc1ccccc1)n1cc(-c2cccc(-c3ccccc3)c2)nn1 (stereo not given) | 80% |
| CC(C)CN(CCc1ccccc1)C(=O)n1cc(-c2ccc(OC(F)(F)F)cc2)nn1 | 10% (inactive) |
| O=C(N1CCCCC1Cc1ccccc1)n1cc(-c2ccc(-c3ccoc3)cc2)nn1 (stereo not given) | 30% (inactive) |
| O=C(N1CCCCC1Cc1ccccc1)n1cc(-c2ccc(-c3ccc(C(F)(F)F)cc3)cc2)nn1 (stereo not given) | 30% (inactive) |
| O=C(N(CCc1ccccc1)Cc1ccco1)n1cc(-c2ccc(OC(F)(F)F)cc2)nn1 | 15% (inactive) |
| COc1ccccc1-c1ccc(-c2cn(C(=O)N3CCCCC3Cc3ccccc3)nn2)cc1 (stereo not given) | 10% (inactive) |
| O=C(c1ccc(-c2cn(C(=O)N3CCCCC3Cc3ccccc3)nn2)cc1)N1CCCCC1 (stereo not given) | 10% (inactive) |
| O=C(N1CCCCC1Cc1ccccc1)n1cc(-c2ccc(OC(F)(F)F)cc2)nn1 (stereo not given) | 50% |
| CC(C)(C)OC(=O)NCCCCCN(CCc1ccccc1)C(=O)n1cc(-c2ccc(OC(F)(F)F)cc2)nn1 | 0% (inactive) |
